Test results from ChEMBL document CHEMBL3393025, “Discovery of dual leucine zipper kinase (DLK, MAP3K12) inhibitors with activity in neurodegeneration models” (J Med Chem, 2015).

Tests used:
[1] = biological target: T1, Mitogen-activated protein kinase kinase kinase 12 (Homo sapiens, UniProt Q12852); experiment: Inhibition of DLK (unknown origin)
T1 sequence (Q12852 whole entry): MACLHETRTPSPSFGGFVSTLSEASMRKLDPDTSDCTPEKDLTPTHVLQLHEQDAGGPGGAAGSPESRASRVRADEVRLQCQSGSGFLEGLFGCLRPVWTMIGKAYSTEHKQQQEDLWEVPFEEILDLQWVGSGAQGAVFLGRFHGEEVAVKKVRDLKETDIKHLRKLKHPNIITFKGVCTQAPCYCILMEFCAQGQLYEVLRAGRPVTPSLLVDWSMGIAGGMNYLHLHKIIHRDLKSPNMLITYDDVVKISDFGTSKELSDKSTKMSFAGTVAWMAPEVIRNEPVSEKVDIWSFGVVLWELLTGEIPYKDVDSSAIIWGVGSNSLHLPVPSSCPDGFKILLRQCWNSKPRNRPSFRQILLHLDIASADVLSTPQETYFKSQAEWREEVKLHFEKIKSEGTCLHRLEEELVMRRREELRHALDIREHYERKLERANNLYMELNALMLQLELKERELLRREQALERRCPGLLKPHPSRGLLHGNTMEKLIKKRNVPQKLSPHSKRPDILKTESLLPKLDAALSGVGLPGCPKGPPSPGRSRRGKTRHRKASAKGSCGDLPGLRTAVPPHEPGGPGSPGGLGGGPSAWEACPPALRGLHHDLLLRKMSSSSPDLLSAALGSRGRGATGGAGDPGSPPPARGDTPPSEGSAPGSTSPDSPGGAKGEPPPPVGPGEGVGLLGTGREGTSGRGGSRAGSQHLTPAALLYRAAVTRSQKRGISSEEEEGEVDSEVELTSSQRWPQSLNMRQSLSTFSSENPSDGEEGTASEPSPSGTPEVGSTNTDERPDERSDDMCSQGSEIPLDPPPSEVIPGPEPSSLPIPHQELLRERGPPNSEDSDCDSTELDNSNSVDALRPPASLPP

[2] = biological target: T1, Mitogen-activated protein kinase kinase kinase 12; experiment: Inhibition of human DLK transfected in HEK293 cells assessed as JNK phosphorylation after 5.5 hrs by Hoechst-33342 staining-based assay; assay type: cell-based
[3] = Neuroprotective activity in E14.5 rat embryo DRG neurons; assay type: functional; conditions: drg neuron
In short: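 DRG neurons freshly dissected from E14.5 rat embryos, plated at 1200−2000 cells/well on an astrocyte monolayer in DMEM/F12 with N3 supplement, 0.18% glucose and 25 ng/mL NGF. 200 μM uridine and 100 μM 5-fluorodeoxyuridine added next day. Cultured 4 days before axon degeneration assay. IC50 reported.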

CC(=O)N1CCC(c2cc(Nc3cc(C(F)(F)F)ccn3)nc(N3CC(F)(F)C3)n2)CC1
Ki [1]: 0.166 µM

FC(F)(F)c1ccnc(Nc2cc(C3CCCNC3)nc(N3CCCC3)n2)c1 (stereo not drawn)
Ki [1]: 0.007 µM
IC50 [2]: 0.109 µM

N#Cc1ccnc(Nc2cc(C3CCN(C4COC4)CC3)cc(N3CCC3)n2)c1
IC50 [3]: 0.448 µM
Ki [1]: 0.008 µM
IC50 [2]: 0.141 µM

Cc1nc(Nc2ncc(C)s2)cc(C2CCCN(C(=O)c3ccccc3)C2)n1 (racemic)
Ki [1]: 0.035 µM
IC50 [2]: 0.641 µM

COC1CN(c2cc(C3CCN(C4COC4)CC3)cc(Nc3cc(C#N)ccn3)n2)C1
IC50 [3]: 0.697 µM
Ki [1]: 0.008 µM
IC50 [2]: 0.233 µM

Cc1cc(C2CCN(C3COC3)CC2)cc(Nc2cc(C#N)ccn2)n1
IC50 [2]: 1.6 µM

N#Cc1ccnc(Nc2cc(C3CN(C4COC4)C3)cc(N3CCC(F)(F)C3)n2)c1
IC50 [3]: 0.099 µM
Ki [1]: 0.0007 µM
IC50 [2]: 0.057 µM

CCc1cc(C2CCN(C3COC3)CC2)cc(Nc2cc(C#N)ccn2)n1
IC50 [3]: 0.916 µM
IC50 [2]: 0.213 µM

CC(=O)N1CCC(c2cc(Nc3cc(C(F)(F)F)ccn3)nc(N3CCC(F)(F)C3)n2)CC1
Ki [1]: 0.033 µM
IC50 [2]: 0.3 µM

Cc1nc(Nc2ccccn2)cc(C2CCCN(C(=O)c3ccccc3)C2)n1 (racemic)
Ki [1]: 0.942 µM

Cc1nc(Nc2cc(C(F)(F)F)ccn2)cc(C2CCCNC2)n1 (racemic)
Ki [1]: 0.725 µM

Cc1nc(Nc2cc(C#N)ccn2)cc(C2CCCN(C(=O)c3ccccc3)C2)n1 (racemic)
Ki [1]: 0.09 µM
IC50 [2]: 1 µM

N#Cc1ccnc(Nc2cc(C3(C#N)CCOCC3)cc(N3CCC(F)(F)C3)n2)c1
Ki [1]: 0.005 µM
IC50 [2]: 0.079 µM

CC(C)(O)c1cc(Nc2cc(C#N)ccn2)nc(N2CCC(F)(F)C2)c1
IC50 [3]: 0.401 µM
Ki [1]: 0.005 µM
IC50 [2]: 0.125 µM

CC(C)(C#N)c1cc(Nc2cc(C#N)ccn2)nc(N2CCC(F)(F)C2)c1
Ki [1]: 0.014 µM
IC50 [2]: 0.193 µM

COc1ccnc(Nc2cc(C3CCCN(C(=O)c4ccccc4)C3)nc(C)n2)c1 (racemic)
Ki [1]: 0.057 µM
IC50 [2]: 1 µM

Cc1nc(Nc2cc(C(C)C)ccn2)cc(C2CCCN(C(=O)c3ccccc3)C2)n1 (racemic)
Ki [1]: 0.004 µM
IC50 [2]: 1.3 µM

Cc1nc(Nc2cc(C3CC3)ccn2)cc(C2CCCN(C(=O)c3ccccc3)C2)n1 (racemic)
Ki [1]: 0.018 µM
IC50 [2]: 0.486 µM

N#Cc1ccnc(Nc2cc(C3CCN(C4COC4)CC3)cc(C3CC3)n2)c1
IC50 [3]: 0.155 µM
Ki [1]: 0.001 µM
IC50 [2]: 0.062 µM

Cc1nc(Nc2cc(C(F)(F)F)ccn2)cc(C2CCCN(C(=O)c3ccccc3)C2)n1 (racemic)
Ki [1]: 0.024 µM
IC50 [2]: 0.229 µM

N#Cc1ccnc(Nc2cc(C3CCOCC3)cc(N3CCC(F)(F)C3)n2)c1
Ki [1]: 0.0009 µM
IC50 [2]: 0.07 µM

FC1(F)CCN(c2nc(Nc3cc(C(F)(F)F)ccn3)cc(C3CCCNC3)n2)C1 (stereo not drawn)
Ki [1]: 0.007 µM
IC50 [2]: 0.408 µM

CC(=O)N1CCC(c2cc(Nc3cc(C(F)(F)F)ccn3)nc(N3CCOCC3)n2)CC1
Ki [1]: 0.431 µM

FC1(F)CCN(c2nc(Nc3cc(C(F)(F)F)ccn3)cc(C3CCOCC3)n2)C1
Ki [1]: 0.041 µM
IC50 [2]: 0.44 µM

CC(=O)N1CCC(c2cc(Nc3cc(C(F)(F)F)ccn3)nc(N3CCC(F)(F)C3)c2)CC1
IC50 [3]: 0.171 µM
Ki [1]: 0.001 µM
IC50 [2]: 0.069 µM

CC(=O)N1CCC(c2cc(Nc3cc(C#N)ccn3)nc(N3CCC(F)(F)C3)c2)CC1
IC50 [3]: 0.18 µM
Ki [1]: 0.025 µM

Cc1ccnc(Nc2cc(C3CCCN(C(=O)c4ccccc4)C3)nc(C)n2)c1 (racemic)
Ki [1]: 0.085 µM
IC50 [2]: 0.767 µM

N#Cc1ccnc(Nc2cc(C3CCN(C4COC4)CC3)cc(OC3CCC3)n2)c1
IC50 [3]: 0.046 µM
Ki [1]: 0.0002 µM
IC50 [2]: 0.064 µM
